Laboratory results taken from ChEMBL document CHEMBL1671715, “Depolarization, bacterial membrane composition, and the antimicrobial action of ceragenins” (2010).
≈ marks a conversion by molar mass, not a printed value. Calls of active or inactive are those of the source. No cut-off for these calls is given here.

Columns and labels:
[1] = tested on: Paenibacillus polymyxa; assay: Bactericidal activity against Bacillus polymyxa ATCC 21830 with lipid composition of 60% phosphatidylethanolamine, 3% phosphatidylglycerol and 8% cardiolipin by broth microdilution method; type: functional
Method in brief: (§1)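 Cells were incubated 24 h with incrementally varied ceragenin concentrations, then plated on tryptic soy agar. MBC is the lowest concentration completely eradicating bacteria (detection limit 10 CFU/ml).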

[2] = tested on: Escherichia coli; assay: Bactericidal activity against Escherichia coli ATCC 25922 with lipid composition of […], 15% phosphatidylglycerol and 5% cardiolipin by broth microdilution method; type: functional
Method in brief: (§2)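 MBC by broth microdilution in the Gram-negative depolarization buffer (20 mM glucose, 5 mM HEPES, pH 7.3). Cells were incubated 24 h with incrementally varied ceragenin concentrations and plated on tryptic soy agar. MBC is the lowest concentration completely eradicating bacteria (detection limit 10 CFU/ml).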

[3] = tested on: Escherichia coli; assay: Induction of inner membrane permeabilization of Escherichia coli ML-35p by ONPG hydrolysis based spectrophotometric assay; type: functional, organism-based
Method in brief: (§3)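 E. coli ML-35p grown overnight in TSB at 37°C, washed three times in 10 mM phosphate/0.1 M NaCl, pH 7.4. Diluted to 10^6 CFU/ml in the same buffer with 300 μg/ml TSB. Ceragenin or melittin 0–100 μg/ml, in duplicate. Outer membrane: 30 μM nitrocefin, A486. Inner membrane: 2.5 mM ONPG, A420. Read every 2 min for 60 min at 37°C with shaking.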

[4] = tested on: Staphylococcus aureus; assay: Induction of cytoplasmic membrane depolarization in Staphylococcus aureus ATCC BAA-41 with lipid composition of 0% phosphatidylethanolamine, 57% phosphatidylglycerol and 19% cardiolipin at MBC by DiS-C2 dye based fluorimetric assay; type: functional
Method in brief: (§4)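 Overnight TSB cultures (37°C) were washed three times in 250 mM sucrose, 5 mM MgSO4, 10 mM K phosphate, pH 7.0, and diluted to A600 0.085 with 1 μM DiS-C2(5). Dye loaded 7 min at room temperature, then 7 min at 37°C. Ceragenin added with stirring at 37°C; fluorescence (ex 600/em 660 nm) read every 30 s. Depolarization at 330 s is expressed as % of the maximal fluorescence increase at 4× MBC.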

[5] = tested on: Staphylococcus epidermidis; assay: Bactericidal activity against Staphylococcus epidermidis ATCC 35984 with lipid composition of 0% phosphatidylethanolamine, 90% phosphatidylglycerol and 1% cardiolipin by broth microdilution method; type: functional; method in brief: as §1
[6] = tested on: Bacillus cereus; assay: Induction of cytoplasmic membrane depolarization in Bacillus cereus ATCC 11778 with lipid composition of 43% phosphatidylethanolamine, 40% phosphatidylglycerol and 17% cardiolipin at MBC by DiS-C2 dye based fluorimetric assay; type: functional; method in brief: as §4
[7] = tested on: Paenibacillus polymyxa; assay: Induction of cytoplasmic membrane depolarization in Bacillus polymyxa ATCC 21830 with lipid composition of 60% phosphatidylethanolamine, 3% phosphatidylglycerol and 8% cardiolipin at MBC by DiS-C2 dye based fluorimetric assay; type: functional; method in brief: as §4
[8] = tested on: Staphylococcus aureus; assay: Induction of cytoplasmic membrane depolarization in Staphylococcus aureus ATCC 25923 with lipid composition of 0% phosphatidylethanolamine, 57% phosphatidylglycerol and 19% cardiolipin at MBC by DiS-C2 dye based fluorimetric assay; type: functional; method in brief: as §4
[9] = tested on: Bacillus cereus; assay: Bactericidal activity against Bacillus cereus ATCC 11778 with lipid composition of 43% phosphatidylethanolamine, 40% phosphatidylglycerol and 17% cardiolipin by broth microdilution method; type: functional; method in brief: as §1
[10] = tested on: Staphylococcus aureus; assay: Bactericidal activity against methicillin-resistant Staphylococcus aureus ATCC BAA-41 with lipid composition of 0% phosphatidylethanolamine, 57% phosphatidylglycerol and 19% cardiolipin by broth microdilution method; type: functional
Method in brief: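 Cells were incubated 24 h with stepwise-varied ceragenin concentrations, then each sample was plated on tryptic soy agar. MBC was taken as the lowest concentration giving complete kill (detection limit 10 CFU/ml).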

[11] = tested on: Enterococcus faecalis; assay: Bactericidal activity against Enterococcus faecalis ATCC 29212 with lipid composition of 0% phosphatidylethanolamine, 27% phosphatidylglycerol and 19% cardiolipin by broth microdilution method; type: functional; method in brief: as §1
[12] = tested on: Escherichia coli; assay: Induction of outer membrane permeabilization of Escherichia coli ML-35p by nitrocefin permeation based spectrophotometric assay; type: functional, organism-based; method in brief: as §3
[13] = tested on: Klebsiella pneumoniae; assay: Bactericidal activity against Klebsiella pneumoniae ATCC 13883 with lipid composition of 82% phosphatidylethanolamine, 5% phosphatidylglycerol and 6% cardiolipin by broth microdilution method; type: functional; method in brief: as §2
[14] = tested on: Staphylococcus aureus; assay: Bactericidal activity against Staphylococcus aureus ATCC 25923 with lipid composition of 0% phosphatidylethanolamine, 67% phosphatidylglycerol and 19% cardiolipin by broth microdilution method; type: functional; conditions: in the assay text read “57% phosphatidylglycerol” for “67% phosphatidylglycerol”; method in brief: as §1
[15] = tested on: Pseudomonas aeruginosa; assay: Bactericidal activity against Pseudomonas aeruginosa ATCC 27852 with lipid composition of 60% phosphatidylethanolamine, 21% phosphatidylglycerol and 11% cardiolipin by broth microdilution method; type: functional; method in brief: as §2
[16] = tested on: Staphylococcus epidermidis; assay: Induction of cytoplasmic membrane depolarization in Staphylococcus epidermidis ATCC 35984 with lipid composition of 0% phosphatidylethanolamine, 90% phosphatidylglycerol and 1% cardiolipin at MBC by DiS-C2 dye based fluorimetric assay; type: functional; method in brief: as §4
[17] = tested on: Enterococcus faecalis; assay: Induction of cytoplasmic membrane depolarization in Enterococcus faecalis ATCC 29212 with lipid composition of 0% phosphatidylethanolamine, 27% phosphatidylglycerol and 19% cardiolipin at MBC by DiS-C2 dye based fluorimetric assay; type: functional; method in brief: as §4
[18] = tested on: Klebsiella pneumoniae; assay: Induction of outer membrane permeabilization of Klebsiella pneumoniae ATCC 13883 at MBC by DiS-C2 dye based fluorimetric assay; type: functional, organism-based
Method in brief: (§5)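 Overnight TSB cultures (37°C), washed three times in TSB, then suspended in 20 mM glucose/5 mM HEPES, pH 7.3, at A600 0.085 with 1 μM DiS-C2(5). Equilibrated about 60 min at 37°C to a stable baseline. EDTA or ceragenin added; fluorescence (ex 600/em 660 nm) read every 30 s with stirring at 37°C. A fluorescence drop indicates outer-membrane permeabilization and dye uptake.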

[19] = tested on: Escherichia coli; assay: Induction of inner membrane permeabilization of Escherichia coli ML-35p at 100 ug/ml by ONPG hydrolysis based spectrophotometric assay
[20] = tested on: Escherichia coli; assay: Induction of outer membrane permeabilization of Escherichia coli ATCC 25922 at MBC by DiS-C2 dye based fluorimetric assay; type: functional, organism-based; method in brief: as §5

Which MBC [1] does the source give for CCCCCCCCNCCC[C@@H](C)[C@H]1CC[C@H]2[C@@H]3[C@H](OCCCN)C[C@@H]4C[C@H](OCCCN)CC[C@]4(C)[C@H]3C[C@H](OCCCN)[C@]12C here?
Its MBC is 2.5 µg/mL (≈ 3.69 µM).

And the MBC [2]?
The MBC was 1.5 µg/mL (≈ 2.22 µM).

And the Activity [3]?
The Activity was “Active”.

What about the Activity [4] of the same compound?
The Activity was 45.8%.

What about the MBC [5] of the same compound?
The MBC was 1 µg/mL (≈ 1.48 µM).

What about the Activity [6] of the same compound?
The Activity was 86.7%.

And the Activity [7]?
Its Activity is 88.4%.

And the Activity [8]?
Its Activity is 41.5%.

And the MBC [9]?
The MBC was 1 µg/mL (≈ 1.48 µM).

What about the MBC [10] of the same compound?
Its MBC is 2 µg/mL (≈ 2.95 µM).

What about the MBC [11] of the same compound?
Its MBC is 5.5 µg/mL (≈ 8.12 µM).

What about the Activity [12] of the same compound?
The Activity was “Dose-dependent effect”.

What about the MBC [13] of the same compound?
Its MBC is 2.5 µg/mL (≈ 3.69 µM).

And the MBC [14]?
Its MBC is 2.5 µg/mL (≈ 3.69 µM).

And the MBC [15]?
The MBC was 3.5 µg/mL (≈ 5.17 µM).

What about the Activity [16] of the same compound?
Its Activity is 25%.

What about the Activity [17] of the same compound?
The Activity was 74%.

For CC[C@H](C)[C@H](NC(=O)CN)C(=O)NCC(=O)N[C@@H](C)C(=O)N[C@H](C(=O)N[C@@H](CC(C)C)C(=O)N[C@@H](CCCCN)C(=O)N[C@H](C(=O)N[C@@H](CC(C)C)C(=O)N[C@H](C(=O)N[C@H](C(=O)NCC(=O)N[C@@H](CC(C)C)C(=O)N1CCC[C@H]1C(=O)N[C@@H](C)C(=O)N[C@@H](CC(C)C)C(=O)N[C@H](C(=O)N[C@@H](CO)C(=O)N[C@@H](Cc1c[nH]c2ccccc12)C(=O)N[C@H](C(=O)N[C@@H](CCCCN)C(=O)N[C@@H](CCCNC(=N)N)C(=O)N[C@@H](CCCCN)C(=O)N[C@@H](CCCNC(=N)N)C(=O)N[C@@H](CCC(N)=O)C(=O)N[C@@H](CCC(N)=O)C(N)=O)[C@@H](C)CC)[C@@H](C)CC)[C@@H](C)O)[C@@H](C)O)C(C)C)C(C)C, which Activity [12] is on record?
The Activity was “Active”.

Which MBC [1] does the source give for C[C@H](CCCO)[C@H]1CC[C@H]2[C@@H]3[C@H](OCCCN)C[C@@H]4C[C@H](OCCCN)CC[C@]4(C)[C@H]3C[C@H](OCCCN)[C@]12C here?
The MBC was 15 µg/mL (≈ 26.5 µM).

What about the MBC [2] of the same compound?
The MBC was 10 µg/mL (≈ 17.7 µM).

And the Activity [4]?
The Activity was 39%.

What about the Activity [18] of the same compound?
The Activity was “Active”.

What about the MBC [5] of the same compound?
Its MBC is 12 µg/mL (≈ 21.2 µM).

What about the Activity [6] of the same compound?
Its Activity is 84.7%.

And the Activity [7]?
The Activity was 96.6%.

And the Activity [8]?
The Activity was 82.8%.

And the MBC [9]?
Its MBC is 7 µg/mL (≈ 12.4 µM).

What about the MBC [10] of the same compound?
Its MBC is 19 µg/mL (≈ 33.6 µM).

And the MBC [11]?
Its MBC is 50 µg/mL (≈ 88.4 µM).

What about the Activity [12] of the same compound?
The Activity was “Dose-dependent effect”.

What about the MBC [13] of the same compound?
Its MBC is 12.5 µg/mL (≈ 22.1 µM).

And the Activity [19]?
The Activity was “inactive”.

What about the MBC [14] of the same compound?
The MBC was 35 µg/mL (≈ 61.9 µM).

What about the MBC [15] of the same compound?
The MBC was 12 µg/mL (≈ 21.2 µM).

And the Activity [16]?
The Activity was 60.1%.

And the Activity [20]?
Its Activity is “Active”.

And the Activity [17]?
The Activity was 80.6%.

With C[C@H](CCCNCCCNCCCN)[C@H]1CC[C@H]2[C@@H]3[C@H](OCCCN)C[C@@H]4C[C@H](OCCCN)CC[C@]4(C)[C@H]3C[C@H](OCCCN)[C@]12C as the compound, how does the MBC [1] read?
The MBC was 2.5 µg/mL (≈ 3.68 µM).

What about the Activity [4] of the same compound?
The Activity was 15.3%.

And the MBC [5]?
Its MBC is 2.5 µg/mL (≈ 3.68 µM).

And the Activity [6]?
Its Activity is 79.7%.

What about the Activity [7] of the same compound?
Its Activity is 39.6%.

What about the Activity [8] of the same compound?
The Activity was 39.8%.

And the MBC [9]?
The MBC was 7 µg/mL (≈ 10.3 µM).

What about the MBC [10] of the same compound?
Its MBC is 28 µg/mL (≈ 41.2 µM).

And the MBC [11]?
Its MBC is 280 µg/mL (≈ 412 µM).

What about the Activity [12] of the same compound?
Its Activity is “Dose-dependent effect”.

And the Activity [19]?
The Activity was “inactive”.

What about the MBC [14] of the same compound?
Its MBC is 49 µg/mL (≈ 72.2 µM).

And the Activity [16]?
Its Activity is 26.3%.

What about the Activity [17] of the same compound?
The Activity was 77.2%.
